Reference: ChEMBL document CHEMBL4257448, “Deciphering the origins of molecular toxicity of combretastatin A4 and its glycoconjugates: interactions with major drug transporters and their safety profiles in vitro and in vivo” (Medchemcomm, 2017)
In brackets after ≈: the same amount, converted by molar mass.

Experiments:
[1] = Cytotoxicity against HEK293FT cells assessed as reduction in cell viability up to 20 uM; format: cell-based; details: human
HT-29 [2] = experiment: Cytotoxicity against human HT-29 cells assessed as reduction in cell viability after 72 hrs by MTT assay; format: functional, cell-based; details: HT-29, 72 h
Procedure, shortened: (§1)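 HT29 cells were cultured in RPMI-1640 with glutamine and 10% FBS, seeded at 2000–7500 cells/well, and exposed for 72 h to drug in DMSO (final DMSO <0.1%). MTT was added at 0.83 mg mL−1 final and incubated overnight, then cells were lysed in SDS/HCl and read at 570 nm. Survival was expressed as percent of drug-free control; five replicate wells.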

HT-29 [3] = experiment: […] for human HT-29 cells assessed as reduction in cell viability after 72 hrs by MTT assay; format: functional; procedure, shortened: as §1
Mus musculus = experiment: Ratio of compound MTD to CA4 MTD in ip dosed DBA/2 mouse assessed as reduction in 15% body weight administered as daily dose for 3 days; format: ADME, organism-based; details: in vivo, 72 h
[4] = Ratio of CA4 aqueous solubility to test compound aqueous solubility; format: physicochemical; details: buffer
[5] = Aqueous solubility of the compound after 1 hrs by HPLC-UV method; format: physicochemical; details: deionized water
Procedure, shortened: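 Shaken in tubes at 25 °C for 1 h, protected from light, then filtered through 0.2 μm filters; filtrate diluted in deionized water and quantified by reversed-phase HPLC-UV (C18 column, room temperature, methanol/water 70:30 v/v, 1.0 mL min−1).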

[6] = Cytotoxicity against HEK293FT cells expressing GLUT1 assessed as reduction in cell viability up to 20 uM; format: cell-based; details: human
[7] = Toxicity in ip dosed DBA/2 mouse assessed as reduction in 15% body weight administered as daily dose for 3 days; format: organism-based; details: in vivo
Procedure, shortened: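 Adult male DBA/2 mice were dosed i.p. at 10 mL kg−1, with 5 per group. Controls (n = 8) received saline. MTD was the dose allowing 15% median body-weight loss with no toxic deaths or marked change in general signs within 3 days.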

SMILES	Activity [1]	IC50 (HT-29 [2])	Ratio IC50 (HT-29 [3])	Ratio (Mus musculus)	Ratio [4]	solubility at 1 h [5]	Activity [6]	MTD at 72 h [7]
COc1ccc(/C=C\c2cc(OC)c(OC)c(OC)c2)cc1O[C@H]1O[C@H](CO)[C@@H](O)[C@H](O)[C@@H]1O	Toxic	11.4 µM	15.89	16	1963	5890 µg/mL (≈ 12.3 mM)	Toxic	400 mg/kg
COc1ccc(/C=C\c2cc(OC)c(OC)c(OC)c2)cc1O[C@@H]1O[C@H](CO)[C@H](O)[C@H](O)[C@H]1O	Toxic	39.3 µM	54.61	34	853	2560 µg/mL (≈ 5.35 mM)	Toxic	550 mg/kg
